Experimental data published in BindingDB's records for doi:10.1016/j.ejmech.2013.06.039 (University of Salerno, 2013).

Assays:
[1] = target: T1, Polyunsaturated fatty acid 5-lipoxygenase (Homo sapiens, UniProt P09917); assay: Inhibition of human recombinant 5-LO expressed in Escherichia coli BL21 using arachidonic acid as substrate after 10 mins
T1 sequence (P09917 whole entry): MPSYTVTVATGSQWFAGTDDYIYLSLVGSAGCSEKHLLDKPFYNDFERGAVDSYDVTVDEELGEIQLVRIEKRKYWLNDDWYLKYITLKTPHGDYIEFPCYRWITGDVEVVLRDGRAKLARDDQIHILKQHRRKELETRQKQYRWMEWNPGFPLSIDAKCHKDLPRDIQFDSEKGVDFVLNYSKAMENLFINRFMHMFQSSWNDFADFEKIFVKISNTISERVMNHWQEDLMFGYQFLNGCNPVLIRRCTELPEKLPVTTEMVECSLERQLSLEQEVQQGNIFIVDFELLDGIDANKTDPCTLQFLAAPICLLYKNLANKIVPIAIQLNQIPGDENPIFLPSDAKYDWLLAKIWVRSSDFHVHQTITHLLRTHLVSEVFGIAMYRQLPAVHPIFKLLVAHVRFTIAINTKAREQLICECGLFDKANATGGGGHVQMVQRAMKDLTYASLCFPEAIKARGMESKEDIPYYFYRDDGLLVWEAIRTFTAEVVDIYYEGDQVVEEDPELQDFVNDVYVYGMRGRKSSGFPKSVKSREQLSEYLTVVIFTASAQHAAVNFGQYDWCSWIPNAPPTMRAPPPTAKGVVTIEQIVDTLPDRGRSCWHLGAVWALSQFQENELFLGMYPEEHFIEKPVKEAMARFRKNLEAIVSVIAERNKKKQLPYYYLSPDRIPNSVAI
Method in brief: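 Purified 5-LO was diluted in PBS/EDTA and pre-incubated with compound for 5–10 min at 4 °C, then pre-warmed for 30 s at 37 °C. The reaction was started with 2 mM CaCl₂ plus AA, run 10 min at 37 °C and stopped with ice-cold methanol. Products were analysed by HPLC.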

[2] = target: T1, Polyunsaturated fatty acid 5-lipoxygenase; assay: Inhibition of 5-LO in human PMNL using arachidonic acid as substrate preincubated for 15 mins
Method in brief: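 PMNL were isolated from buffy coats by dextran sedimentation, Nycoprep centrifugation and hypotonic lysis of erythrocytes, then resuspended in PBS pH 7.4 with 1 mg/mL glucose and 1 mM CaCl₂. Cells were pre-incubated with compound for 15 min at 37 °C, then stimulated with A23187 plus AA for 10 min at 37 °C. 15-LO comes from eosinophils and 12-LO from adhering platelets in the preparation. After methanol/HCl stop and PGB₁ addition, metabolites were extracted and quantified by HPLC. Mean ± S.E.M., n = 3–4.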

Row | IC50 [1] [µM] | IC50 [2] [µM] | Structure (SMILES)
1 | > 10 | > 10 | O=C1C=C(Cc2ccccc2)C(=O)CC1=O
2 | > 10 | > 10 | O=C1CC(=O)C(=O)C(CC2CCCCC2)C1=O
3 | > 10 | > 10 | COC1=CC(=O)C(=O)C(Cc2ccc3ccccc3c2)C1=O (stereo not drawn)
4 | > 10 | > 10 | COC1=CC(=O)C(=O)C(Cc2ccccc2)C1=O (stereo not drawn)
